# Results published in ChEMBL document CHEMBL1148224, “The synthesis and structure-activity relationships of 3-amino-4-benzylquinolin-2-ones; discovery of novel KCNQ2 channel openers” (Bioorg Med Chem Lett, 2004).
# What was measured:
# [1] = biological target: Potassium voltage-gated channel subfamily KQT member 2 (Mus musculus) (UniProt Q9Z351); test: Increased outward current at -40 mV mediated by mouse KCNQ2 channel expressed in Xenopus laevis oocytes at 1 uM; assay type: functional, cell-based; settings: Oocyte
# Potassium voltage-gated channel subfamily KQT member 2 (Mus musculus), sequence (Q9Z351 whole entry): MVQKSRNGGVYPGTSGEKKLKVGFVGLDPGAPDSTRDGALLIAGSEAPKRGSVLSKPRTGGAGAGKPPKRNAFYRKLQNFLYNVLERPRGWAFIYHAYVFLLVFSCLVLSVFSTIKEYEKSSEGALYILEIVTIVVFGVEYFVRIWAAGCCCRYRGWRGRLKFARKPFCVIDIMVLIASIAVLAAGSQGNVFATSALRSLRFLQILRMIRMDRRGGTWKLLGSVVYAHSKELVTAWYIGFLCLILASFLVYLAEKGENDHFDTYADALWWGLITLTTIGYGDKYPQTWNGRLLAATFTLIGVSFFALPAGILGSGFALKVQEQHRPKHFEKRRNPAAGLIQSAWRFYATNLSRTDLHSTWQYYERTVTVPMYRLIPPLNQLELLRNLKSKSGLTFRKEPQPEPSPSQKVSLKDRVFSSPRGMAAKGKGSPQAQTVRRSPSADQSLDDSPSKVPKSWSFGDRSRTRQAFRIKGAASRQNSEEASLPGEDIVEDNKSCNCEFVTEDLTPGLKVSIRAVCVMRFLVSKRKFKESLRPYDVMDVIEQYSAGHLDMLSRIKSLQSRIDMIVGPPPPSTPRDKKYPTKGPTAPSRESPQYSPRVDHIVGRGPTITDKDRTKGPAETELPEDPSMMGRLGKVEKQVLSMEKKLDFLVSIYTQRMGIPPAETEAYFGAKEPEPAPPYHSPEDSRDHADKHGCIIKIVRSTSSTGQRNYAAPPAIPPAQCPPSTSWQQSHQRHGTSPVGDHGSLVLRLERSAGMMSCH
# Method in brief: (§1)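 Mouse KCNQ2 (mKCNQ2) currents recorded from Xenopus oocytes by two-electrode voltage clamp. Holding potential -90 mV, with about 5 s steps in +10 mV increments up to +40 mV. Records digitized at 5 kHz. Each compound applied at a single concentration (1, 5 or 20 µM) in at least 3 oocytes. Value is the mean percent change in current relative to the drug-free control (100%).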
# [2] = biological target: Potassium voltage-gated channel subfamily KQT member 2 (Mus musculus) (UniProt Q9Z351); test: Increased outward current at -40 mV mediated by mouse KCNQ2 channel expressed in Xenopus laevis oocytes at 20 uM; assay type: functional, cell-based; settings: Oocyte; method in brief: as §1
# [3] = biological target: Potassium voltage-gated channel subfamily KQT member 2 (Mus musculus, UniProt Q9Z351); test: Increased outward current at -40 mV mediated by mouse KCNQ2 channel expressed in Xenopus laevis oocytes; assay type: functional, cell-based, Oocyte
# Potassium voltage-gated channel subfamily KQT member 2, sequence (Q9Z351 whole entry): as above
# [4] = biological target: Potassium voltage-gated channel subfamily KQT member 2 (Mus musculus) (UniProt Q9Z351); test: Increased outward current at -40 mV mediated by mouse KCNQ2 channel expressed in Xenopus laevis oocytes at 100 nM; assay type: functional, cell-based; settings: Oocyte
# [5] = biological target: Potassium voltage-gated channel subfamily KQT member 2 (Mus musculus) (UniProt Q9Z351); test: Increased outward current at -40 mV mediated by mouse KCNQ2 channel expressed in Xenopus laevis oocytes at 20 uM; Insoluble; assay type: functional, cell-based; settings: Oocyte; method in brief: as §1
# [6] = biological target: Potassium voltage-gated channel subfamily KQT member 2 (Mus musculus) (UniProt Q9Z351); test: Increased outward current at -40 mV mediated by mouse KCNQ2 channel expressed in Xenopus laevis oocytes at 5 uM; Insoluble; assay type: functional, cell-based; settings: Oocyte; method in brief: as §1
SMILES,Increase [2],further results
O=S(=O)(Nc1c(O)nc2cc(C(F)(F)F)ccc2c1Cc1cc(Cl)ccc1O)C(F)(F)F,271%,Increase [1]: 190%
O=c1[nH]c2ccc(C(F)(F)F)cc2c(Cc2cc(Cl)ccc2O)c1NS(=O)(=O)C(F)(F)F,–,EC50 [3]: 663 nM
Nc1c(O)nc2ccccc2c1Cc1ccccc1,103%,–
COc1ccccc1Cc1c(NS(=O)(=O)C(F)(F)F)c(O)nc2cc(C(F)(F)F)ccc12,254%,–
Nc1c(O)nc2ccc(C(F)(F)F)cc2c1Cc1cc(Cl)ccc1O,122%,–
O=S(=O)(Nc1c(O)nc2cc(C(F)(F)F)ccc2c1Cc1cccc(Cl)c1)C(F)(F)F,220%,–
O=S(=O)(Nc1c(O)nc2cc(C(F)(F)F)ccc2c1Cc1ccccc1)C(F)(F)F,223%,–
O=S(=O)(Nc1c(O)nc2ccc(C(F)(F)F)cc2c1Cc1cc(Cl)ccc1O)C(F)(F)F,284%,Increase [4]: 143%; Increase [1]: 217%
COc1ccc(Cl)cc1Cc1c(NS(=O)(=O)C(F)(F)F)c(O)nc2ccc(C(F)(F)F)cc12,231%,–
Nc1c(O)nc2cc(C(F)(F)F)ccc2c1Cc1cc(Cl)ccc1O,–,Increase [1]: 89%; Increase [5]: Insoluble; Increase [6]: Insoluble
O=S(=O)(Nc1c(O)nc2cc(C(F)(F)F)ccc2c1Cc1ccccc1O)C(F)(F)F,277%,–
O=S(=O)(Nc1c(O)nc2ccccc2c1Cc1ccccc1)C(F)(F)F,131%,–
CCOC(=O)Nc1ccc(NCc2ccc(F)cc2)cc1N,269%,–
